Source: ChEMBL document CHEMBL4477192, “Laxitextines A and B, Cyathane Xylosides from the Tropical Fungus Laxitextum incrustatum” (J Nat Prod, 2016)
Values after ≈ are worked out from the molar mass of the structure shown. Active and inactive are the calls of the source. The calls are words filed in the database; no cut-off is given here.

What was measured:
[1] = tested on: Staphylococcus aureus; experiment: microbe, parasite or virus in culture; settings: DSM 1182
[2] = tested on: Bacillus subtilis; experiment: Antimicrobial activity against Bacillus subtilis DSM 10 after 24 to 48 hrs by serial dilution method; type: functional
[3] = tested on: Staphylococcus aureus; experiment: Antimicrobial activity against Staphylococcus aureus DSM 346 at 20 uL of 1 mg/ml compound solution after 24 to 48 hrs by serial dilution method; type: functional
[4] = tested on: Staphylococcus aureus; experiment: Antimicrobial activity against Staphylococcus aureus DSM 346 at 2 uL of 1 mg/ml compound solution after 24 to 48 hrs by serial dilution method; type: functional
[5] = tested on: Staphylococcus aureus; experiment: Antimicrobial activity against Methicillin-resistant Staphylococcus aureus DSM 1182 at 20 uL of 1 mg/ml compound solution after 24 to 48 hrs by serial dilution method; type: functional
[6] = tested on: L929; experiment: Antiproliferative activity against mouse L929 cells after 5 days by MTT assay; type: functional, cell-based; settings: L929, 120 h
How it was run: (§1)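 Serial dilution in 96-well tissue-culture plates starting from 3.0 μL of 1 mg/mL stock. L929 grown in DMEM; MCF-7 and A431 in RPMI; each with 10% FBS. Incubation at 37 °C under 5% CO2 for 5 days. Methanol as negative control, epothilone A as positive control. IC50 in μM.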

[7] = tested on: HUVEC; experiment: Antiproliferative activity against HUVEC after 5 days by MTT assay; type: functional, cell-based; settings: Homo sapiens, 120 h
[8] = tested on: A-431; experiment: Antiproliferative activity against human A431 cells after 5 days by MTT assay; type: functional, cell-based; settings: A-431, 120 h
How it was run: as §1

[9] = tested on: MCF7; experiment: Antiproliferative activity against human MCF7 cells after 5 days by MTT assay; type: functional, cell-based; settings: MCF7, 120 h
How it was run: as §1

[10] = tested on: Staphylococcus aureus; settings: DSM 1182

SMILES	MIC [1] [µg/mL]	MIC [2] [µM]	MIC [3]	MIC [4]	MIC [5] [µM]	IC50 [6] [µM]	IC50 [7] [µM]	IC50 [8] [µM]	IC50 [9] [nM]	MIC [10]
CN[C@H](CC(C)C)C(=O)N[C@H]1C(=O)N[C@@H](CC(N)=O)C(=O)N[C@H]2C(=O)N[C@H]3C(=O)N[C@H](C(=O)N[C@H](C(=O)O)c4cc(O)cc(O)c4-c4cc3ccc4O)[C@H](O)c3ccc(c(Cl)c3)Oc3cc2cc(c3O[C@@H]2O[C@H](CO)[C@@H](O)[C@H](O)[C@H]2O[C@H]2C[C@](C)(N)[C@H](O)[C@H](C)O2)Oc2ccc(cc2Cl)[C@H]1O [VANCOMYCIN]	1.6 (≈ 1.1 µM)	–	–	–	–	–	–	–	–	–
CC(C)C1=C2[C@H]3CC[C@@H]4CO[C@@]5(O)[C@H](O)CO[C@H]6O[C@@H]([C@@H]4[C@]65O)[C@]3(C)CC[C@@]2(C)CC1	–	76.7 (≈ 33.3 µg/mL)	17.9 µM	6.6 µg/mL (≈ 15.2 µM)	17.9 (≈ 7.78 µg/mL)	17.3	4.8	5.8	2300	inactive
CC(C)C1=C2[C@H]3CC[C@@H]4[C@@H]5O[C@]6(O)[C@@]7(O)[C@@H](OC[C@]6(O)O5)O[C@@H]([C@@H]47)[C@]3(C)CC[C@@]2(C)CC1	–	37.4 (≈ 16.8 µg/mL)	15.7 µg/mL	inactive	140 (≈ 62.8 µg/mL)	16.1	3.6	4.9	2000	inactive
